Measured values taken from ChEMBL document CHEMBL2069246, “Oxadiazoles in medicinal chemistry” (J Med Chem, 2012).

Columns and labels:
[1] = target: Voltage-gated inwardly rectifying potassium channel KCNH2 (Homo sapiens, UniProt Q12809); assay: Inhibition of human ERG channel expressed in CHO cells by patch clamp assay
[2] = Lipophilicity, log D of the compound at pH 7.4; type: physicochemical; conditions: buffer
[3] = Dissociation constant, pKa of the compound; type: physicochemical
[4] = target: T1, Cytochrome P450 3A4 (Homo sapiens, UniProt P08684); assay: Inhibition of human recombinant CYP3A4 coexpressed in Escherichia coli; type: ADME
In short: (§1)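 Human recombinant cytochrome P450s at 37 °C. Read-out is inhibition of metabolic degradation of each isoform's substrate. Percent inhibition is measured at five test concentrations and converted to IC50.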

[5] = target: T2, Cytochrome P450 2C9 (Homo sapiens, UniProt P11712); assay: Activity of human recombinant CYP2C9 assessed as enzyme contribution towards compound metabolism at 37 degC; type: ADME
In short: (§2)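 CYP reaction phenotyping with human recombinant P450 isoforms at 37 °C. Each isoform's share of compound metabolism is given as percent contribution relative to the other isoforms in the test.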

[6] = target: CYP3A4 (Homo sapiens, UniProt P08684); assay: Time dependent inhibition of human recombinant CYP3A4 coexpressed in Escherichia coli at 50 uM using midazolam as probe; type: ADME
In short: (§3)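 Time-dependent inhibition of human recombinant P450s. Compound is preincubated 30 min at 37 °C with and without NADPH, then percent inhibition is read. Run at 10 and 50 μM, with the 50 μM value reported.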

[7] = target: T1, Cytochrome P450 3A4; assay: Activity of human recombinant CYP3A4 assessed as enzyme contribution towards compound metabolism at 37 degC; type: ADME; parameters: concentration or dose not given beside the values; in short: as §2
[8] = target: T2, Cytochrome P450 2C9; assay: Inhibition of human recombinant CYP2C9 coexpressed in Escherichia coli; type: ADME; in short: as §1
[9] = target: CYP2D6 (Homo sapiens, UniProt P10635); assay: Time dependent inhibition of human recombinant CYP2D6 coexpressed in Escherichia coli at 50 uM using bufuralol as probe; type: ADME; in short: as §3
[10] = target: T3, Cytochrome P450 2C8 (Homo sapiens, UniProt P10632); assay: Activity of human recombinant CYP2C8 assessed as enzyme contribution towards compound metabolism at 37 degC; type: ADME; in short: as §2
T3 sequence (P10632 whole entry): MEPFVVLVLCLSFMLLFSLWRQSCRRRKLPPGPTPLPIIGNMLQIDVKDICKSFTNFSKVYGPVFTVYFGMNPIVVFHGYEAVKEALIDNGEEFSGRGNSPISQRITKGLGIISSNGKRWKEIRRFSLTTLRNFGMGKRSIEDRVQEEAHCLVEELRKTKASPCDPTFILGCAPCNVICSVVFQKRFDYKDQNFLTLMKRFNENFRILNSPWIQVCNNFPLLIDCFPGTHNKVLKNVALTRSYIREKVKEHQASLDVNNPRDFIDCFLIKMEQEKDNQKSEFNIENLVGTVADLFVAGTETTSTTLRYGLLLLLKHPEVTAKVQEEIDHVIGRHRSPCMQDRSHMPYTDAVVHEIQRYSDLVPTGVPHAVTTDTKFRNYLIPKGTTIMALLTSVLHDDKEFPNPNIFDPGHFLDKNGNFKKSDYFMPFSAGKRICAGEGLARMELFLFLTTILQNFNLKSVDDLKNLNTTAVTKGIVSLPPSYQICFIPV

[11] = Intrinsic clearance in human liver microsomes at 1 mg/ml; type: ADME, Microsome; conditions: read-out: CLH
In short: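 Compound incubated 45 min at 37 °C with human liver microsomes at 1 mg/mL. CLint is taken from the rate of parent disappearance.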

[12] = target: T4, Cytochrome P450 2C19 (Homo sapiens, UniProt P33261); assay: Activity of human recombinant CYP2C19 assessed as enzyme contribution towards compound metabolism at 37 degC; type: ADME; in short: as §2
[13] = target: T5, CYP2C8 (Homo sapiens, UniProt P10632); assay: Time dependent inhibition of human recombinant CYP2C8 coexpressed in Escherichia coli at 50 uM using amodiaquine as probe; type: ADME; in short: as §3
T5 sequence (P10632 whole entry): T3 sequence (P10632 whole entry)

[14] = target: T6, CYP1A2 (Homo sapiens, UniProt P05177); assay: Time dependent inhibition of human recombinant CYP1A2 coexpressed in Escherichia coli at 50 uM using phenacetin as probe; type: ADME; in short: as §3
T6 sequence (P05177 whole entry): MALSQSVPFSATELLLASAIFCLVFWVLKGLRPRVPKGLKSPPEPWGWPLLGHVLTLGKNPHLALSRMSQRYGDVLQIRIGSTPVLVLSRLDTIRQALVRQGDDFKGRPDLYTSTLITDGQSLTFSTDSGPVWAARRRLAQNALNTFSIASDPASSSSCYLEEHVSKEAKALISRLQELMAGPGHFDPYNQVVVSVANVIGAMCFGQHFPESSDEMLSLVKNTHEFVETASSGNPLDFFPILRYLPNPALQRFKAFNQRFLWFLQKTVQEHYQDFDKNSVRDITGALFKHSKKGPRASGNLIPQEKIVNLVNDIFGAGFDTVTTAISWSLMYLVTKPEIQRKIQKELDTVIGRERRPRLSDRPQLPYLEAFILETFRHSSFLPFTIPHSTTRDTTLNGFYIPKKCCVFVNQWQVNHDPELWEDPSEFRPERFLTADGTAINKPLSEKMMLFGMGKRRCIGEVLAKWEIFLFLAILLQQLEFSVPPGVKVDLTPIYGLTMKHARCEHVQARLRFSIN

[15] = target: T4, Cytochrome P450 2C19; assay: Inhibition of human recombinant CYP2C19 coexpressed in Escherichia coli; type: ADME; in short: as §1
[16] = target: T3, Cytochrome P450 2C8; assay: Inhibition of human recombinant CYP2C8 coexpressed in Escherichia coli; type: ADME; in short: as §1
[17] = target: T7, Cytochrome P450 2D6 (Homo sapiens, UniProt P10635); assay: Activity of human recombinant CYP2D6 assessed as enzyme contribution towards compound metabolism at 37 degC; type: ADME; in short: as §2
[18] = target: CYP2C19 (Homo sapiens, UniProt P33261); assay: Time dependent inhibition of human recombinant CYP2C19 coexpressed in Escherichia coli at 50 uM using mephenytoin as probe; type: ADME; in short: as §3
[19] = target: T7, Cytochrome P450 2D6; assay: Inhibition of human recombinant CYP2D6 coexpressed in Escherichia coli; type: ADME; in short: as §1
[20] = target: T8, Cytochrome P450 1A2 (Homo sapiens, UniProt P05177); assay: Inhibition of human recombinant CYP1A2 coexpressed in Escherichia coli using phenacetin as probe; type: ADME; in short: as §1
T8 sequence (P05177 whole entry): T6 sequence (P05177 whole entry)

[21] = target: CYP2C9 (Homo sapiens, UniProt P11712); assay: Time dependent inhibition of human recombinant CYP2C9 coexpressed in Escherichia coli at 50 uM using diclofenac as probe; type: ADME; in short: as §3
[22] = target: T8, Cytochrome P450 1A2; assay: Activity of human recombinant CYP1A2 assessed as enzyme contribution towards compound metabolism at 37 degC; type: ADME; in short: as §2

CYP2D6, sequence (P10635 whole entry): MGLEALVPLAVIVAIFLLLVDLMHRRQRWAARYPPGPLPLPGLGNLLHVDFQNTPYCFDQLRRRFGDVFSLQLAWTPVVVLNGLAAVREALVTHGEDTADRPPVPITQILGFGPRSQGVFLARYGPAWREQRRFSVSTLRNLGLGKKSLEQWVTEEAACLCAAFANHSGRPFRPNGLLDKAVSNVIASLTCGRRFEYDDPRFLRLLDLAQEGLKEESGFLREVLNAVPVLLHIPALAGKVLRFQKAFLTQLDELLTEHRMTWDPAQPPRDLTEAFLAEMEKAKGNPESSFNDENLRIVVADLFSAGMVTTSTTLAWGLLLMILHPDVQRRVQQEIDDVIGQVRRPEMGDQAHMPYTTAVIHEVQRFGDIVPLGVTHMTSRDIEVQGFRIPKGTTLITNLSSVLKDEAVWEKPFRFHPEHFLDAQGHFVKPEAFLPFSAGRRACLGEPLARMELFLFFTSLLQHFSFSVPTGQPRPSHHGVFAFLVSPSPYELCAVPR
T7 sequence (P10635 whole entry): as above
Voltage-gated inwardly rectifying potassium channel KCNH2, sequence (Q12809 whole entry): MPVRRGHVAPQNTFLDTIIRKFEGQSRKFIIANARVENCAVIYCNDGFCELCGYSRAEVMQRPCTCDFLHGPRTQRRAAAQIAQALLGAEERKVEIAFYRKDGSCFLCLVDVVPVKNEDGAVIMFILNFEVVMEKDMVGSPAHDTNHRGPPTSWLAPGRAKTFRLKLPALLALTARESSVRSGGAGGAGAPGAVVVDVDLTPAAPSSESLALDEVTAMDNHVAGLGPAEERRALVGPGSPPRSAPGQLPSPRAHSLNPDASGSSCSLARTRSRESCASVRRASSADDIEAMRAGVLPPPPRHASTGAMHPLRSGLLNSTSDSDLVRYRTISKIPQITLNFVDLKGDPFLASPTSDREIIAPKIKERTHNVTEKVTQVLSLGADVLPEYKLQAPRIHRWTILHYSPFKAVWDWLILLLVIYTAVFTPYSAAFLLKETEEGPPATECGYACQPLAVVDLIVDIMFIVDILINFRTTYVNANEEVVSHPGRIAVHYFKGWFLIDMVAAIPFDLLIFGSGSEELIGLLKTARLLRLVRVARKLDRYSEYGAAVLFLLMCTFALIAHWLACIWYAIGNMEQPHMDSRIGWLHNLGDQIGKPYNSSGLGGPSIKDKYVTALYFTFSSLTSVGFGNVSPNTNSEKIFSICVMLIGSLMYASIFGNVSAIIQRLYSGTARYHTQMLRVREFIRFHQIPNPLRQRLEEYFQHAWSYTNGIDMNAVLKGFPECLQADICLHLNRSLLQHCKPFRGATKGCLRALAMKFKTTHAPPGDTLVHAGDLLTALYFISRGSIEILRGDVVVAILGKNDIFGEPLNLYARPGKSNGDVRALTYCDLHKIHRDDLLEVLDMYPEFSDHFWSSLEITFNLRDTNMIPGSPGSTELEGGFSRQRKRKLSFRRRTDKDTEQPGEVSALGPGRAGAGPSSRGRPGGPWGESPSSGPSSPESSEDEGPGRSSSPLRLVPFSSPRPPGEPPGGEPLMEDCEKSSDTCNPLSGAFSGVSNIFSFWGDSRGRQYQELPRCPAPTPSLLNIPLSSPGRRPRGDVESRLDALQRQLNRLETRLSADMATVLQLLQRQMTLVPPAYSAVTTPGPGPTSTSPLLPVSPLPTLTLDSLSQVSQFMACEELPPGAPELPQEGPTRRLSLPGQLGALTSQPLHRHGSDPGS
T4 sequence (P33261 whole entry): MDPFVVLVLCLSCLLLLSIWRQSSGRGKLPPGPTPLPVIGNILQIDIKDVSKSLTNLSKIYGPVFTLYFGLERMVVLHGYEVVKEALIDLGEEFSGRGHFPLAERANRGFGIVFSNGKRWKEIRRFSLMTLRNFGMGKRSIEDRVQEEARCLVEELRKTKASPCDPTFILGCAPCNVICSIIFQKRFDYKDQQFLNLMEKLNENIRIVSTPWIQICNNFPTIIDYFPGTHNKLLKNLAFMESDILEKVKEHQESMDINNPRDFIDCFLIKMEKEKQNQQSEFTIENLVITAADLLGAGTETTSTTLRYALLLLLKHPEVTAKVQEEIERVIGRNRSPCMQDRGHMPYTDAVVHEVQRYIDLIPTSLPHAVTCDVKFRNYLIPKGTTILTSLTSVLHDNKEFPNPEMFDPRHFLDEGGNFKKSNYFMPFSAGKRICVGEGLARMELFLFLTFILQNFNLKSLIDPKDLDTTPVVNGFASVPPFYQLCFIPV
CYP2C19, sequence (P33261 whole entry): as above
T2 sequence (P11712 whole entry, canonical isoform): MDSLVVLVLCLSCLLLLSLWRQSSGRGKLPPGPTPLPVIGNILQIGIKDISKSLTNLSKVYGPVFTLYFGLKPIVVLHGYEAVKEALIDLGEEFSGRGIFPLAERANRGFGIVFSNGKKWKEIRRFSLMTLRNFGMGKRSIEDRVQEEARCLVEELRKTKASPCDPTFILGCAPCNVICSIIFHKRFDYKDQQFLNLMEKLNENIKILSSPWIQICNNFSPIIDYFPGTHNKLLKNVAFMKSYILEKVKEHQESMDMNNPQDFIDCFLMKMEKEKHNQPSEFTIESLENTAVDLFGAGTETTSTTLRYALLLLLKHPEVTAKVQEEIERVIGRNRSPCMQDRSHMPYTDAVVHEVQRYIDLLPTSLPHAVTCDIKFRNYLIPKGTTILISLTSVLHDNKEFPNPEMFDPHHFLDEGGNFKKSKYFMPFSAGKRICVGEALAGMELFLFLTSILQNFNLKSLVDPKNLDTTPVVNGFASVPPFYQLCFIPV
CYP2C9, sequence (P11712 whole entry): as the sequence (P11712 whole entry, canonical isoform) above
CYP3A4, sequence (P08684 whole entry): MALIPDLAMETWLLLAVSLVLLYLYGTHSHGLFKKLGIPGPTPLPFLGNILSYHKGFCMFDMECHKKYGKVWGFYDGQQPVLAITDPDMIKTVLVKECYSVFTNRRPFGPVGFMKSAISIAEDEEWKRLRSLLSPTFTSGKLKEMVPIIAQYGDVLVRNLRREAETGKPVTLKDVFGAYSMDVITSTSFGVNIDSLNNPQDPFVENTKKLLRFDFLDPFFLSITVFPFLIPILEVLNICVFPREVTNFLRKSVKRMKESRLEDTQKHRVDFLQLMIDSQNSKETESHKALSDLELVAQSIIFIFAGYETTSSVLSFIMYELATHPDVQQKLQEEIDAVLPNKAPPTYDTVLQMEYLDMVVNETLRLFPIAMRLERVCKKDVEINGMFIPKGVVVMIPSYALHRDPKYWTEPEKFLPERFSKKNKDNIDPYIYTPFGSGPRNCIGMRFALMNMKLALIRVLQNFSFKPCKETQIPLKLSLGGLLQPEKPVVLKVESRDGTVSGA
T1 sequence (P08684 whole entry, canonical isoform): as the sequence (P08684 whole entry) above

Structure (SMILES) | logD [2] | pKa [3] | IC50 [4] | CYP isoform contribution to compound metabolism [5] | inhibition at 50 µM [6] | Activity [7] | inhibition at 50 µM [9] | Activity [10] | microsomal CLint [11] | Activity [12] | inhibition at 50 µM [13] | inhibition at 50 µM [14] | IC50 [15] | IC50 [16] | Activity [17] | inhibition at 50 µM [18] | IC50 [19] | IC50 [20] | inhibition at 50 µM [21] | Activity [22] | further results
c1cncc(-c2ccc(-c3noc(C4CN5CCC4CC5)n3)o2)c1 (configuration not stated) | 0.7 | 8.8 |  |  |  |  |  |  |  |  |  |  |  |  |  |  |  |  |  |  | IC50 [1]: 6.4 µM
Clc1cc(-c2nnc(CSc3nnc(-c4ccncc4)n3C3CC3)o2)ccn1 |  |  | > 20 µM | 0% | < 7% | 100% | < 11% | 0% | 8 µL/min/mg | 0% | < 14% | < 10% | > 20 µM | > 20 µM | 0% | < 12% | > 20 µM | > 20 µM | < 19% | 0% | IC50 [8]: > 20 µM
c1cncc(-c2ccc(-c3nnc(C4CN5CCC4CC5)o3)o2)c1 (configuration not stated) | < 0 | 9.1 |  |  |  |  |  |  |  |  |  |  |  |  |  |  |  |  |  |  | IC50 [1]: 20.2 µM
O=C(NC1CCCCC1)c1nnc(CS(=O)(=O)c2ccccc2)o1 |  |  | > 20 µM | 0% | < 7% | 52.2% | < 9% | 0% | < 5 µL/min/mg | 45.4% | < 13% | < 7% | > 20 µM | > 20 µM | 2.4% | < 12% | > 20 µM | > 20 µM | < 19% | 0% | IC50 [8]: > 20 µM
c1ccc(-c2noc(CN3CCN(Cc4nc5ccccc5s4)CC3)n2)cc1 | 5.3 | 4.4 |  |  |  |  |  |  |  |  |  |  |  |  |  |  |  |  |  |  | IC50 [1]: 13 µM
O=C(NC1CCCCC1)c1nc(CS(=O)(=O)c2ccccc2)no1 |  |  | > 20 µM | 0.3% | < 7% | 91.5% | < 9% | 0% | 50 µL/min/mg | 7.9% | < 13% | < 7% | > 20 µM | > 20 µM | 0.1% | < 19% | > 20 µM | > 20 µM | < 19% | 0.2% | IC50 [8]: > 20 µM
CN(Cc1nc2ccccc2c(=O)[nH]1)Cc1nnc(-c2ccccc2)o1 | 2 | 2.3 |  |  |  |  |  |  |  |  |  |  |  |  |  |  |  |  |  |  | IC50 [1]: > 33 µM
CN(Cc1nc2ccccc2c(=O)[nH]1)Cc1nc(-c2ccccc2)no1 | 3.1 | 2.1 |  |  |  |  |  |  |  |  |  |  |  |  |  |  |  |  |  |  | 
O=C(NCc1ccncc1)c1nnc(CS(=O)(=O)c2ccccc2)o1 |  |  | > 20 µM | 0% | < 7% | 0% | < 11% | 0% | < 5 µL/min/mg | 0% | < 14% | < 10% | 9.8 µM | > 20 µM | 100% | < 12% | 5.7 µM | > 20 µM | < 19% | 0% | IC50 [8]: 1.7 µM
c1ccc(CN2CCN(Cc3nc(-c4ccccc4)no3)CC2)cc1 | 5.1 | 6.7 | > 20 µM | 1% | 9% | 92.1% | < 9% | 0.9% | 9 µL/min/mg | 2.2% | < 13% | < 7% | > 20 µM | > 20 µM | 2.3% | < 12% | 10.2 µM | > 20 µM | < 19% | 1.5% | 
c1cc(-c2nnc(C3CCCCC3)o2)ccn1 |  |  | > 20 µM | 2.4% | < 7% | 11.7% | < 11% | 1.5% | 17 µL/min/mg | 14.8% | < 14% | < 10% | 1.3 µM | > 20 µM | 1.1% | 13% | > 20 µM | > 20 µM | < 19% | 68.5% | IC50 [8]: > 20 µM
CCOC(=O)N1CCN(Cc2nnc(-c3cc(Cl)ccc3F)o2)CC1 | 3.2 | 3.5 |  |  |  |  |  |  |  |  |  |  |  |  |  |  |  |  |  |  | 
Clc1cc(-c2nc(CSc3nnc(-c4ccncc4)n3C3CC3)no2)ccn1 |  |  | 14.2 µM | 0% | 30% | 99.5% | < 11% | 0.2% | > 300 µL/min/mg | 0.1% | < 14% | < 10% | > 20 µM | > 20 µM | 0% | < 12% | > 20 µM | > 20 µM | < 19% | 0.2% | IC50 [8]: > 20 µM
CCOC(=O)N1CCN(Cc2nnc(-c3cccc(Cl)c3)o2)CC1 | 3.3 | 3.5 |  |  |  |  |  |  |  |  |  |  |  |  |  |  |  |  |  |  | 
CCOC(=O)N1CCN(Cc2nc(-c3cccc(Cl)c3)no2)CC1 | 4.8 | 3.4 |  |  |  |  |  |  |  |  |  |  |  |  |  |  |  |  |  |  | 
c1cc(-c2noc(C3CCCCC3)n2)ccn1 |  |  | 10.2 µM | 4.7% | < 7% | 17.7% | < 9% | 1.5% | 83 µL/min/mg | 38% | < 13% | < 7% | 1.2 µM | > 20 µM | 8.6% | < 12% | 10 µM | 2.4 µM | < 19% | 29.5% | IC50 [8]: 17.6 µM
O=C(NCc1ccncc1)c1nc(CS(=O)(=O)c2ccccc2)no1 |  |  | 14.6 µM | 0.1% | 42% | 99.8% | < 11% | 0% | 93 µL/min/mg | 0.1% | < 14% | < 10% | 1.3 µM | > 20 µM | 0.1% | < 12% | 9.4 µM | > 20 µM | < 19% | 0% | IC50 [8]: 2.2 µM
